Assay results reported in ChEMBL document CHEMBL3286175, “Cytotoxic alkylated hydroquinone, phenol, and cyclohexenone derivatives from Aspergillus violaceofuscus Gasperini” (2014).

How the values were obtained:
Type in all cases: functional
HeLa = experiment: Cytotoxicity against human HeLa cells assessed as cell viability after 24 hrs by WST-1 assay; conditions: read-out: LD50 (the source's name)
Method in brief: (§1)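 Cells from ATCC grown in McCoy's 5A with 10% FBS, penicillin (100 units/mL) and streptomycin (100 μg/mL) at 37 °C, 5% CO2. Seeded at 1 × 10^4 cells per well with a range of compound concentrations for 24 h. Viability read by WST-1. LD50 values reported as mean ± SD (n = 5).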

MCF7 = experiment: Cytotoxicity against human MCF7 cells assessed as cell viability after 24 hrs by WST-1 assay; conditions: MCF7, 24 h, read-out: LD50 (the source's name); method in brief: as §1
Jurkat = experiment: Cytotoxicity against human Jurkat cells assessed as cell viability after 24 hrs by WST-1 assay; conditions: read-out: LD50 (the source's name); method in brief: as §1
MOLT-4 = experiment: Cytotoxicity against human MOLT4 cells assessed as cell viability after 24 hrs by WST-1 assay; conditions: MOLT-4, 24 h, read-out: LD50 (the source's name); method in brief: as §1
HCT-116 = experiment: Cytotoxicity against human HCT116 cells assessed as cell viability after 24 hrs by WST-1 assay; conditions: HCT-116, 24 h, read-out: LD50 (the source's name); method in brief: as §1
RAW264.7 = experiment: Cytotoxicity against mouse RAW264.7 cells assessed as cell viability after 24 hrs by WST-1 assay; conditions: RAW264.7, 24 h, read-out: LD50 (the source's name); method in brief: as §1

SMILES | CC50 (HeLa) [µM] | CC50 (MCF7) [µM] | CC50 (Jurkat) [µM] | CC50 (MOLT-4) [µM] | CC50 (HCT-116) [µM] | CC50 (RAW264.7) [µM]
CCCCC/C=C/c1c(O)ccc(O)c1CO | 24.6 | 14.8 | 3.1 | 3 | 5.8 | 5.6
CCCCCCC(O)c1c(O)ccc(O)c1CO (stereo not drawn) | > 100 | > 100 | > 100 | > 100 | 69.7 | 55.4
CCCCCCCc1c(O)ccc(O)c1CO | 77.6 | 93 | 8.2 | 5.9 | 61.8 | 20.1
CCCCCCC(O)c1cccc(O)c1CO (stereo not drawn) | 64.2 | > 100 | 8.3 | 6.2 | 66 | 26.2
CCCCC/C=C/C1=C(CO)C(=O)C[C@H](O)[C@@H]1O | > 100 | > 100 | > 100 | > 100 | > 100 | > 100
CCCCC/C=C/C1=C(CO)C(=O)[C@H]2O[C@H]2[C@@H]1O | 77.8 | 75 | 20 | 11.2 | 6.4 | 6.5
CCCCC/C=C/C1=C(CO)[C@H](O)[C@H]2O[C@H]2[C@@H]1O | > 100 | > 100 | > 100 | > 100 | > 100 | > 100
Nc1ccn([C@@H]2O[C@H](CO)[C@@H](O)C2(F)F)c(=O)n1 [GEMCITABINE] | 0.023 | 0.004 | 0.012 | 0.008 | 0.005 | 0.005
